In brackets after ≈: the same amount, converted by molar mass. Activity calls are given as the source filed them. No cut-off for these calls is given here.
Key:
[1] = system: Mycobacterium tuberculosis; test: Antimycobacterial activity against Mycobacterium tuberculosis H37Rv ATCC 25618; assay type: functional
In short: (§1)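 Classical test-tube successive-dilution method in Youmans' modification of Proskauer and Beck liquid medium with 10% bovine serum. Inoculum came from 14-day cultures. DMSO stock was 10 mg/mL, diluted geometrically in medium. Tubes were incubated at 37 °C. Concentrations tested were 3.1, 6.2, 12.5, 25, 50 and 100 µg/ml. MIC is the minimum concentration inhibiting growth relative to compound-free tubes.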

[2] = system: Escherichia coli; test: Antimicrobial activity against Escherichia coli NCTC 8196 after 18 hrs by twofold serial microdilution method; assay type: functional, organism-based
[3] = system: Bordetella bronchiseptica; test: Antimicrobial activity against Bordetella bronchiseptica ATCC 4617 after 18 hrs by twofold serial microdilution method; assay type: functional, organism-based
[4] = system: Candida albicans; test: Antimicrobial activity against Candida albicans ATCC 90028 after 24 hrs by twofold serial microdilution method; assay type: functional, organism-based
[5] = system: Vaccinia virus; test: Antiviral activity against Human Vaccinia virus ATCC VR-1549 infected in African green monkey Vero 76 cells assessed as reduction of virus-plaque formation after 3 days by crystal violet staining; assay type: functional, organism-based; conditions: Orthopoxvirus vaccinia, ATCC VR-1549, Vero, 72 h
[6] = system: Vesicular stomatitis virus; test: Antiviral activity against Vesicular stomatitis virus ATCC VR 1540 infected in African green monkey Vero 76 cells assessed as reduction of virus-plaque formation after 2 days by crystal violet staining; assay type: functional, organism-based; conditions: ATCC VR 1540, Vero, 48 h
[7] = system: Yellow fever virus; test: Antiviral activity against Yellow fever virus 17D infected in BHK cells assessed as protection against virus-induced cytopathogenicity after 3 to 4 days by MTT assay; assay type: functional, cell-based
[8] = system: Pseudomonas aeruginosa; test: Antimicrobial activity against Pseudomonas aeruginosa ATCC 27863 after 18 hrs by twofold serial microdilution method; assay type: functional, organism-based
[9] = Cytotoxicity against BHK cells assessed as cell viability after 48 to 96 hrs by MTT assay; assay type: cell-based, Mesocricetus auratus; conditions: hamster
[10] = system: Pseudomonas aeruginosa; test: Antimicrobial activity against Pseudomonas aeruginosa ATCC 15442 after 18 hrs by twofold serial microdilution method; assay type: functional, organism-based
[11] = system: Candida albicans; test: Antimicrobial activity against Candida albicans ATCC 10231 after 24 hrs by twofold serial microdilution method; assay type: functional, organism-based
[12] = system: Escherichia coli; test: Antimicrobial activity against Escherichia coli ATCC 25922 after 18 hrs by twofold serial microdilution method; assay type: functional, organism-based
[13] = system: Candida parapsilosis; test: Antimicrobial activity against Candida parapsilosis ATCC 22019 after 24 hrs by twofold serial microdilution method; assay type: functional, organism-based
[14] = system: Escherichia coli; test: Antimicrobial activity against Escherichia coli ATCC 10538 after 18 hrs by twofold serial microdilution method; assay type: functional, organism-based
[15] = system: Human alphaherpesvirus 1; test: Antiviral activity against Human herpesvirus 1 KOS ATCC VR-1493 infected in African green monkey Vero 76 cells assessed as reduction of virus-plaque formation after 3 days by crystal violet staining; assay type: functional, organism-based; conditions: Human alphaherpesvirus 1, KOS ATCC VR1493, Vero, 72 h
In short: (§2)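 Plaque reduction: Vero-76 at 2x10^5 cells/well grown to confluent monolayers, infected 2 h at 50–100 PFU/well; after removing unadsorbed virus, overlay of D-MEM, 1% inactivated FBS, 0.75% methylcellulose with or without serial compound dilutions; 3 days at 37°C, fixed and stained with crystal violet in 50% ethanol, plaques counted; EC50 by linear regression.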

[16] = system: Mammalian orthoreovirus 1; test: Antiviral activity against Reovirus type-1 ATCC VR-214 infected in BHK cells assessed as protection against virus-induced cytopathogenicity after 3 to 4 days by MTT assay; assay type: functional, cell-based; conditions: Mammalian orthoreovirus 1, ATCC VR-214, BHK
In short: (§3)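 Cells seeded in 96-well plates (BHK 5x10^4, MDBK 3x10^4 cells/well), grown overnight to confluence, infected at m.o.i. 0.01 (BHK for Reo-1, MDBK for BVDV); serial compound dilutions in maintenance medium with 0.5% inactivated FBS added after 1 h; viability by MTT after 3–4 days at 37°C; EC50 for 50% protection by linear regression.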

[17] = Cytotoxicity against bovine MDBK cells assessed as cell viability after 48 to 96 hrs by MTT assay; assay type: cell-based, Bos taurus; conditions: cattle
[18] = system: Pseudomonas aeruginosa; test: Antimicrobial activity against Pseudomonas aeruginosa NCTC 6749 after 18 hrs by twofold serial microdilution method; assay type: functional, organism-based
[19] = Cytotoxicity against human MT4 cells; assay type: cell-based
[20] = Antiviral activity against Bovine viral diarrhea virus 1-NADL ATCC VR-534 infected in MDBK cells assessed as protection against virus-induced cytopathogenicity after 3 to 4 days by MTT assay; assay type: functional, cell-based; conditions: Bovine viral diarrhea virus isolates and strains, ATCC VR-534, MDBK; in short: as §3
[21] = system: Mycobacterium tuberculosis; test: Antimycobacterial activity against drug-sensitive Mycobacterium tuberculosis Spec. 192; assay type: functional; in short: as §1
[22] = system: Coxsackievirus B5; test: Antiviral activity against Human coxsackievirus B5 ATCC VR-29 infected in African green monkey Vero 76 cells assessed as reduction of virus-plaque formation after 3 days by crystal violet staining; assay type: functional, organism-based; conditions: Enterovirus B, ATCC VR-29, Vero, 72 h; in short: as §2
[23] = system: Poliovirus 1; test: Antiviral activity against Poliovirus type 1 ATCC VR-1562 infected in African green monkey Vero 76 cells assessed as reduction of virus-plaque formation after 2 days by crystal violet staining; assay type: functional, organism-based; conditions: Enterovirus C, ATCC VR-1562, Vero, 48 h
[24] = system: Human immunodeficiency virus 1; test: Antiviral activity against HIV1 3B infected in human MT4 cells assessed as protection against virus-induced cytopathogenicity by MTT assay; assay type: functional, organism-based; conditions: Human immunodeficiency virus 1, 3B
[25] = Cytotoxicity against African green monkey Vero 76 cells assessed as cell viability after 48 to 96 hrs by crystal violet staining; assay type: cell-based; conditions: chlorocebus sabaeus

Row | SMILES | MIC [1] [µg/mL] | Activity [2] | Activity [3] | Activity [4] | EC50 [5] [µM] | EC50 [6] [µM] | EC50 [7] [µM] | Activity [8] | CC50 [9] [µM] | Activity [10] | Activity [11] | Activity [12] | Activity [13] | Activity [14] | EC50 [15] [µM] | EC50 [16] [µM] | CC50 [17] [µM] | Activity [18] | CC50 [19] [µM] | EC50 [20] [µM] | also measured
1 | Cc1ccc(NC(=S)Nc2cccc(C(F)(F)F)c2)cc1Cl | > 100 | inactive | inactive | inactive | > 20 | > 20 | > 10 | inactive | 10 | inactive | inactive | inactive | inactive | inactive | > 20 | > 10 | 10 | inactive | 20 | > 10 | MIC [21]: > 100 µg/mL; EC50 [22]: > 20 µM; EC50 [23]: > 20 µM; EC50 [24]: > 20 µM; CC50 [25]: 20 µM
2 | CCOC(=O)c1ccc(NC(=S)Nc2cccc(C(F)(F)F)c2)cc1 | > 100 | inactive | inactive | inactive | > 71 | > 71 | > 50 | inactive | 50 | inactive | inactive | inactive | inactive | inactive | > 71 | > 50 | 64 | inactive | 23 | > 64 | MIC [21]: > 100 µg/mL; EC50 [22]: > 71 µM; EC50 [23]: > 71 µM; EC50 [24]: > 23 µM; CC50 [25]: 71 µM
3 | CCCCc1ccc(NC(=S)Nc2cccc(C(F)(F)F)c2)c(C)c1 | 50 (≈ 136 µM) | inactive | inactive | inactive | > 18 | > 18 | > 9 | inactive | 9 | inactive | inactive | inactive | inactive | inactive | > 18 | > 9 | 10 | inactive | 43 | > 10 | MIC [21]: 100 µg/mL (≈ 273 µM); EC50 [22]: > 18 µM; EC50 [23]: > 18 µM; EC50 [24]: > 43 µM; CC50 [25]: 18 µM

Reference: ChEMBL document CHEMBL3616436, “Synthesis, cytotoxicity and antimicrobial activity of thiourea derivatives incorporating 3-(trifluoromethyl)phenyl moiety” (Eur J Med Chem, 2015)
